# Compound activity from PubChem.
# Most compounds without a hit are left out; they make up all but 1.8% or so of the library.
# STAT1 inh: STAT1 signaling inhibitors, primary screen, cell-based, HTS, luciferase reporter; NIH 3T3 STAT1-luciferase reporter, IFN-gamma, luminescence; inhibition, % at 5.5 µM; 0.35% of 200,000 active;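 active = inhibition above a set limit, the mean inhibition across all tested compounds plus 3 SD, cut at about 34% in these data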
# STAT3 inh: IL-6 driven STAT3 reporter inhibitors, primary screen, U3A cells, luciferase, luminescence, MLSCN library; IL-6 STAT3-luciferase reporter; host cell line lacks STAT1; inhibition, % at 5.5 µM; 0.89% of 190,000 active; AID 862, 2007;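 active = inhibition above the mean inhibition across all screened compounds plus 3 SD, cut at about 44% in these data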
# STAT3 act-1: IL-6 driven STAT3 reporter potentiators, primary screen, U3A cells, luciferase, luminescence, MLSCN library | IL-6 STAT3-luciferase reporter; 100% = signal with IL-6 EC80 alone | activation (% of control), % at 5.6 µM | 0.91% of 190,000 active;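 active = activation above the screen-wide mean of compound activation plus 3 SD, cut at about 130% in these data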
#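 Assay system – human STAT1-deficient U3A cells with stable STAT3-luciferase reporter · Also added – IL-6 (33 ng/mL) · Schedule – compound 1 h, then IL-6 6 h at 37 °C · Technique – reporter luminescence signal · Evaluation – % activation versus median of IL-6-stimulated wells · Benchmarks – IL-6-only wells as 100% reference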
# PERK inh: block of dimerizer-induced PERK translation repression, primary screen, PERK inhibitor project, CHO PERK-DD cells, SEAP luminescence, HTS; CHO PERK-DD fusion, SEAP luminescence translation reporter; inhibition, % at 5.6 µM; Eukaryotic translation initiation factor 2-alpha kinase 3 (Homo sapiens), Q9NZJ5; 0.17% of 220,000 active;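 active = inhibition above the mean inhibition of all tested compounds plus 3 SD, set separately per screening campaign, cut at about 2.9% in these data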;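 also: PERK kinase domain activated by AP20187 dimerizer at 100 nM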
# STAT3 act-2: STAT3 reporter potentiators, retest of hits, confirmation, U3A cells, luciferase, luminescence; IL-6 potentiation; U3A cells lack STAT1; 100 means same as IL-6 alone; potentiation (% of control), % at 5.7 µM; 64% of 1,200 active; shares compounds with STAT3 act-1; AID 1267, 2008;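 active = percent activation of the STAT3 luciferase reporter above a set limit taken from the earlier primary screen, cut at about 130% in these data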
# NFkB act STAT3ct: NF-kB reporter activators in human cells, counter-screen for STAT3 activator project; shares compounds with STAT3 act-1; NF-kappaB reporter activation; activation (% of control), % at 5.7 µM; 11% of 1,200 active; in the data active = activation above about 120%;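 also: reporter induced by TNF-alpha stimulation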
# STAT1 act STAT3c: STAT1 reporter activators, IFN-gamma induced, counter-screen for STAT3 activator project, cell-based, NIH 3T3, luciferase luminescence; shares compounds with STAT3 act-1; NIH 3T3 STAT1-luciferase reporter; activation (% of control), % at 5.7 µM; 13% of 1,200 active; AID 1318, 2008;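 active = activation above the solvent-only control well mean plus 3 SD, set per screening run, cut at about 120% in these data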
# A number is an active result; i = inactive; nt = no result shown.
SMILES,STAT1 inh,STAT3 inh,STAT3 act-1,PERK inh,STAT3 act-2,NFkB act STAT3ct,STAT1 act STAT3c
COc1ccccc1C(=O)NNC(=S)Nc1ccccc1,i,i,139,i,146,i,i
COc1cccc2cc3c(=O)n(-c4ccccc4)nc-3oc12,i,i,141,i,i,i,i
O=C(OCc1nc2ccccc2s1)C1CCN(C2=NS(=O)(=O)c3ccccc32)CC1,i,i,146.7,i,142.4,121.3,134.3
COc1ccc(OC)c2c1sc(=NC(=O)c1ccco1)n2C,i,i,166.4,i,138.6,i,i
COc1ccccc1-c1nc(N)n[nH]1,i,i,146.1,i,i,i,i
CCc1ccc(NC(=S)N(CCN(C)C)C(C)c2ccncc2)cc1 (stereo not given),i,i,i,i,nt,nt,nt
COc1ccc(S(=O)(=O)N2CCN(Cc3c[nH]c4ccccc34)CC2)cc1,i,i,i,i,nt,nt,nt
Cn1c(O)c(N=Nc2nc(-c3ccccc3)cs2)c2ccccc21,i,i,146.8,i,158.7,i,i
Cc1cccc(-c2noc(CN(C(=O)c3ccc4c(c3)OCO4)C(C)C)n2)c1,i,i,i,i,nt,nt,nt
COc1ccc(C(=O)NNC(=O)c2ccc(C)cc2)cc1S(=O)(=O)N1CCCC1,i,i,i,i,nt,nt,nt
Cc1ccc(C)c(SCC(=O)OC/C(O)=C(\C#N)c2nc3ccccc3[nH]2)c1,i,i,146.4,i,150.2,i,i
Cc1ccc(-c2nnn3c2nc(Cl)c2ccccc23)cc1,i,i,147.3,i,145.3,i,i
COCCCNC(=S)NNC(=O)c1csc(C)n1,nt,nt,nt,i,nt,nt,nt
Cc1ccc2nc(NC(=O)c3ccc(-c4nc5ccccc5s4)s3)sc2c1,i,i,i,i,nt,nt,nt
COc1ccc(/C=C/C(=O)c2ccc(NC3=NCCCS3)cc2)cc1OC,i,i,i,i,nt,nt,nt
CCCN(CCC)C(=O)c1cc(-c2ccc3c(c2)OCO3)nc2ccccc12,i,i,154,i,138,i,i
Cc1cccc(NC(=O)CSc2nc3c([nH]c4ccccc43)c(=O)n2C)c1,i,i,146,i,135,i,i
C#CCOc1ccc(C2C3=C(COC3=O)Nc3cc4c(cc32)OCO4)cc1OC (stereo not given),i,i,142.6,i,i,159.0,i
CCOC(=O)c1cnn(-c2ncnc3c2cnn3Cc2ccccc2)c1N,i,i,i,i,nt,nt,nt
O=[N+]([O-])c1cccc(C(=Nc2ccc(Cl)cc2)NO)c1,i,i,147.8,i,138.7,i,i
CCOC(=O)C1(Cc2ccccc2C)CCCN(Cc2ccc(NC(C)=O)cc2)C1 (stereo not given),i,i,i,i,nt,nt,nt
CN(CC1CCCO1)S(=O)(=O)c1ccc(C(=O)Nc2ccc3c(c2)OCO3)cc1 (stereo not given),i,i,i,i,nt,nt,nt
COc1ccccc1C(=O)NNC(=O)c1ccc(NC(=O)C(C)C)cc1,i,i,148,i,153,i,i
O=C(/C=C/c1ccco1)NCc1ccccn1,i,i,i,i,nt,nt,nt
Cc1cc2c(cc1C)CSC(c1ccccc1OC(=O)C(C)C)SC2,i,i,i,i,nt,nt,nt
SMILES,STAT1 inh,STAT3 inh,STAT3 act-1,PERK inh,STAT3 act-2,NFkB act STAT3ct,STAT1 act STAT3c
O=C1OCC2=C1C(c1ccc(F)cc1)c1cc3c(cc1N2)OCCO3 (stereo not given),i,i,138.3,i,i,i,i
Cc1ccc(/C=C2\SC(=S)N(/N=C/c3cc([N+](=O)[O-])ccc3O)C2=O)o1,i,i,i,i,nt,nt,nt
CC1=CN2C(=N)/C(=C\c3cn(CCCOc4ccccc4)c4ccccc34)C(=O)N=C2S1,i,i,i,i,nt,nt,nt
COC(=O)c1sccc1NC(=O)c1ccc(C)s1,i,i,158,i,i,i,i
Cn1c(CN2CCN(c3cccc(Cl)c3)CC2)nc2ccccc21,i,i,139,i,i,i,i
Cc1ncc([N+](=O)[O-])n1CC(=O)Nc1ccc2c(c1)OCO2,i,i,i,i,nt,nt,nt
O=C(NCc1ccncc1)c1cc(C(=O)C2CC2)c[nH]1,i,i,i,i,nt,nt,nt
CN(C)C(=O)c1ccc(N/C=C(\C=O)c2nc3ccccc3o2)cc1,i,i,141.1,i,138.1,i,i
O=C1CCCN1CCCNCC(=O)N1c2ccccc2Sc2ccccc21,i,i,i,i,nt,nt,nt
COc1ccc(N=Cc2c(O)c3ccccc3oc2=O)cc1,i,i,i,i,nt,nt,nt
CCn1c(=NC(=O)c2ccco2)sc2cccc(F)c21,i,i,144.3,i,i,i,125.1
O=C(NN=C1CCCCCCC1)c1ccccn1,i,i,i,i,nt,nt,nt
Nc1ccccc1-c1nc2ccccc2s1,i,i,i,i,nt,nt,nt
CCOc1ccccc1C1C2=C(COC2=O)Nc2cc3c(cc21)OCO3 (stereo not given),i,i,141.2,i,i,131.2,i
CCOC(=O)Nc1cc(C)ccc1OC,i,i,i,i,nt,nt,nt
O=C(N/N=C/C1CC=CCC1)c1ccc(O)cc1O (stereo not given),i,i,i,i,nt,nt,nt
Cc1ccc2[nH]c(-c3cccc(F)c3)cc(=O)c2c1,i,i,142.4,i,i,142.8,i
Cc1cccc(C2c3[nH]c4ccccc4c3CCN2C(=O)c2nn(C)c(=O)c3ccccc23)n1 (stereo not given),i,i,137,i,i,i,i
Cc1ccc(Sc2c(C=O)c3ccccc3n2C)cc1,i,i,157,i,i,i,i
Cn1nc(-c2ccc(Cl)cc2)c2cc(C(=O)NCCCN3CCOCC3)sc21,i,i,155,i,134,i,i
O=C(/C=C/c1ccccc1)N/C(=C/c1ccccc1)C(=O)NCCCO,i,i,i,i,nt,nt,nt
COC(=O)c1c(NC(=O)CN2CCN(c3ccccc3OC)CC2)c2c(C)cccc2n1C,i,i,i,i,nt,nt,nt
CCCNC(=O)CN1C(=O)NC(CCSC)C1=O (stereo not given),nt,nt,nt,i,nt,nt,nt
NNC(=O)c1ccc2ccccc2n1,i,i,144,i,141,i,i
Cc1ccc(NCC(=O)Nc2cccc(S(=O)(=O)N(C)C)c2)c(Cl)c1,i,i,i,i,nt,nt,nt
SMILES,STAT1 inh,STAT3 inh,STAT3 act-1,PERK inh,STAT3 act-2,NFkB act STAT3ct,STAT1 act STAT3c
CCCCN(CC)CCNC(=O)c1cc2c(C)nc3ccccc3c2o1,i,i,i,i,nt,nt,nt
CC1=C(CC(=O)c2ccccc2)C(=O)c2ccccc2C1=O,i,i,138,i,143,i,i
N/C(=N\NC(=O)c1ccc(F)cc1)c1cc2ccccc2oc1=O,i,i,146.5,i,142.1,i,i
CC(=O)n1cc(C2C(=O)CCCC2=O)c2ccccc21,i,i,140,i,i,i,i
CCCc1cc(=O)[nH]c(SCC(=O)c2cc(C)n(-c3c(C)n(C)n(-c4ccccc4)c3=O)c2C)n1,i,i,i,i,nt,nt,nt
Cc1ccc2c(c1)CCCN2C(=O)c1cccs1,i,i,146,i,i,i,i
